An excerpt weighted towards active compounds, which were near 1.4% of everything screened.
Platelet DG rel = modulates dense granule release in human platelets; human platelet-rich plasma, SFLLRN dense granule ATP release, luminescence; inhibition, %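 (compounds screened at 7.5 µM in platelet-rich plasma)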; 300,000 compounds, 0.22% hits; AID 1663;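 active means mean replicate score, as percent of positive control, at or above 50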
STAT1 inh = inhibitors of IFN-gamma induced STAT1 signaling; NIH 3T3 STAT1-luciferase reporter, luminescence; inhibition, % at 5.5 µM; 200,000 compounds, 0.35% hits; AID 920;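 active means inhibition above a set limit, the mean inhibition across all tested compounds plus 3 SD, cut at about 34% in these data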
STAT3 act = STAT3 signaling activation | U3A cells, IL-6 STAT3-luciferase reporter, luminescence; 100% = signal with IL-6 EC80 alone | activation (% of control), % at 5.6 µM | 190,000 compounds, 0.91% hits | AID 871;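 active means activation above the screen-wide mean of compound activation plus 3 SD, cut at about 130% in these data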
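System – human U3A cells carrying STAT3-luciferase construct · Probe or stimulus – Interleukin-6, 33 ng/mL · Schedule – compound 1 h, then IL-6 6 h at 37 °C · Signal – luminescence from STAT3-driven luciferase reporter · Evaluation – percent of IL-6-only median luminescence · Benchmarks – IL-6-only high control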
STAT3 inh-1 = reduces IL-6 driven STAT3 reporter signal; AID 862; 190,000 compounds, 0.89% hits; inhibition, % at 5.5 µM; U3A cells, IL-6 STAT3-luciferase reporter, luminescence; host cell line lacks STAT1;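 active means inhibition above the mean inhibition across all screened compounds plus 3 SD, cut at about 44% in these data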
PERK inhibitor = human PERK inhibition, primary cell-based screen; Q9NZJ5; CHO PERK-DD fusion, SEAP luminescence translation reporter; inhibition, % at 5.6 µM; 220,000 compounds, 0.17% hits; AID 1416;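 active means inhibition above the mean inhibition of all tested compounds plus 3 SD, set separately per screening campaign, cut at about 2.9% in these data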;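 further: PERK kinase domain activated by AP20187 dimerizer at 100 nM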
Target sequence (Q9NZJ5 whole entry, looked up, the tested form may be a part): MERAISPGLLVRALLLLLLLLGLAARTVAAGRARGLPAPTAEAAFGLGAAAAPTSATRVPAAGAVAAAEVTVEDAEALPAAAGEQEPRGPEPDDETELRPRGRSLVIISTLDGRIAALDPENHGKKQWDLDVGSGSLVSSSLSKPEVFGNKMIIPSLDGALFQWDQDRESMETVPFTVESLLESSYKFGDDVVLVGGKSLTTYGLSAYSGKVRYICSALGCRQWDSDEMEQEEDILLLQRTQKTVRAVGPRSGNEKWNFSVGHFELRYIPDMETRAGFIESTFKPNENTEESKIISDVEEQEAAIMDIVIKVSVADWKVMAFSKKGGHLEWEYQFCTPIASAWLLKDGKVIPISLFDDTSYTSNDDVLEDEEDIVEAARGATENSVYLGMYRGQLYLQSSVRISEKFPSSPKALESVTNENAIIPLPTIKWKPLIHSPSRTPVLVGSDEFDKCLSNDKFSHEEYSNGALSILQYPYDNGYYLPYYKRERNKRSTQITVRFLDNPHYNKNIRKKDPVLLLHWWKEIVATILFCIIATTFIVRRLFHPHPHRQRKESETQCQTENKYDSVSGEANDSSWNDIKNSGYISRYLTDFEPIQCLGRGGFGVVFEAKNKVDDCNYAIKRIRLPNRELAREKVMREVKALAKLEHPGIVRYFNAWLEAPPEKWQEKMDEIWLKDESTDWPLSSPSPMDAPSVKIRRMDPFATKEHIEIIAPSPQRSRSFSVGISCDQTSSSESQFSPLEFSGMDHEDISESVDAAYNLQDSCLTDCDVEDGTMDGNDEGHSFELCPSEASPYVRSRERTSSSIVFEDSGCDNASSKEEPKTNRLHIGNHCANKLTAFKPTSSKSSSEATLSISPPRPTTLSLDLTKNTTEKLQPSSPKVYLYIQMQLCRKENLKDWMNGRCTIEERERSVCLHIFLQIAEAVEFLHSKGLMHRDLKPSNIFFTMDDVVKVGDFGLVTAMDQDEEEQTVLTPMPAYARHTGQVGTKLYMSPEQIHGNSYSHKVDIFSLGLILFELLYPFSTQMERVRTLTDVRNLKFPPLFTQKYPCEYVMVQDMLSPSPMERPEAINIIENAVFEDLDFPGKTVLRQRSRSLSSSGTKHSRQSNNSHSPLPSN
STAT3 inh-2 = confirmation of STAT3 signaling inhibitors; shares compounds with STAT3 inh-1; U3A cells, IL-6 STAT3 luciferase reporter, luminescence; cell line lacks STAT1; inhibition, % at 5.7 µM; 1,200 compounds, 45% hits;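 active means inhibition above the hit cutoff computed for the primary STAT3 screen, cut at about 44% in these data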
NFkB inh STAT3ct = inhibits NF-kappaB, counter-screen to STAT3 inhibitors; shares compounds with STAT3 inh-1; HEK293T NF-kB luciferase reporter, TNF-alpha induced; inhibition, % at 5.7 µM; 1,200 compounds, 36% hits; AID 1308;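 active means inhibition above the mean of solvent-only control wells plus 3 SD, cutoff set per campaign, cut at about 13% in these data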
STAT1 inh STAT3c = inhibits STAT1, counter-screen to STAT3 inhibitors. inhibition, % at 5.7 µM. NIH 3T3 STAT1-luciferase reporter, IFN-gamma induced, luminescence. shares compounds with STAT3 inh-1. 1,200 compounds, 27% hits;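 active means inhibition above the mean plus 3 SD of solvent-only control wells, limit set per screening run, cut at about 16% in these data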
Hits are given with their value; – = inactive; · = no result shown.

SMILES	Platelet DG rel	STAT1 inh	STAT3 act	STAT3 inh-1	PERK inhibitor	STAT3 inh-2	NFkB inh STAT3ct	STAT1 inh STAT3c
Cc1cccc(NC(=O)COc2ccc(/C=C\c3[nH]c(=O)[nH]c(=O)c3[N+](=O)[O-])cc2)c1	–	–	–	–	–	·	·	·
O=C(Nc1cccnc1Cl)c1ccc(Cl)cc1	–	·	·	·	·	·	·	·
O=C(Nc1ccncc1)c1ccc(-c2ccccc2)cc1	–	–	–	82	–	77	–	–
Cc1ccc(S(=O)(=O)NCCC(=O)NCC(c2cccs2)N2CCOCC2)cc1 (stereo not drawn)	–	·	·	·	·	·	·	·
O=c1[nH]c(Nc2nc3ccccc3o2)nc2c1CCCC2	–	–	–	69.4	–	–	–	–
N#Cc1ccc(C(=O)Nc2cccc3ncccc23)c(F)c1	–	–	–	–	–	·	·	·
NC(=O)c1c(-c2ccc(Cl)cc2Cl)csc1NC(=O)Cc1ccccc1	–	–	–	44	–	72	23	–
O=C(Nc1cccc(Cl)c1)c1ccc(OC(=S)N2CCOCC2)cc1	–	–	–	57	–	–	–	–
O=C(N/N=C/c1cccs1)C(=O)Nc1cccc(Cl)c1	–	–	–	–	–	·	·	·
COc1ccc(C)cc1Nc1n[n+](-c2ccccc2)c(-c2ccc(SC)cc2)s1	–	·	·	·	·	·	·	·
Cc1csc(SCC(=O)c2c(N)n(CC(C)C)c(=O)n(C)c2=O)n1	–	–	–	49	–	49	–	20
CCOC(=O)C1CCN(C(=O)C(C)N(c2ccc(Oc3ccccc3)cc2)S(C)(=O)=O)CC1 (stereo not drawn)	–	–	–	49	–	–	–	–
CC1CC(C)CN(S(=O)(=O)c2ccc3c(c2)NC(=O)C(C)C(=O)N3)C1 (stereo not drawn)	–	·	·	·	·	·	·	·
O=C(Nc1ccc(-c2nc3ccccc3s2)cc1)c1cc(-n2cnnc2)ccc1Cl	–	–	–	62	–	–	–	–
O=c1cc(CSc2nnc(-c3cccs3)n2Cc2ccccc2)nc2sc3ccccc3n12	–	–	–	60.0	–	57.0	–	22.7
COc1ccc(C(C(=O)NC2CCCCC2)N(C(=O)c2ccco2)c2ccccc2C(C)=O)cc1 (stereo not drawn)	–	·	·	·	·	·	·	·
CC(=O)Nc1sc(C)c(C)c1C(=O)OCCOc1ccccc1	–	·	·	·	·	·	·	·
O=C(O)CCC(=O)NNc1ccccc1[N+](=O)[O-]	–	–	–	–	–	·	·	·
CCN(CC)c1ccc(NC(=O)CN2C(=O)CSc3ncccc32)c(C)c1	–	–	–	70	–	56	–	–
Cc1ccc(C(=O)Nc2cccc(C(=O)O)c2)cc1S(=O)(=O)N1CCCCC1	·	–	–	54.9	–	–	14.5	18.0
CCOC(=O)Cc1csc(SCC(=O)c2c(N)n(CC(C)C)c(=O)n(C)c2=O)n1	–	–	–	64	–	52	–	–
Cc1cccc(NC(=O)c2ccc3c(Cl)c4c(nc3c2)CCCC4)n1	–	–	–	64	–	–	–	–
COc1ccc(C(=O)NCCC2=CCCCC2)cc1	–	–	–	52	–	–	–	–
O=C(Nc1cccc(S(=O)(=O)N2CCCCC2)c1)c1ccc2ncsc2c1	–	·	·	·	–	·	·	·
COc1ccc(-c2noc(CCC(=O)NCCc3ccccc3)n2)cc1OC	–	·	·	·	·	·	·	·
O=C(Nc1nc(-c2ccc(S(=O)(=O)N3CCCCCC3)cc2)cs1)c1ccccc1	–	–	–	–	–	·	·	·
O=C(Nc1nc(-c2cccs2)cs1)c1ccc(S(=O)(=O)N2CCCC2)cc1	–	–	–	–	–	·	·	·
CN(C)S(=O)(=O)c1ccc(NC(=O)C2CC(=O)N(Cc3ccccc3Cl)C2)cc1 (stereo not drawn)	–	·	·	·	·	·	·	·
CS(=O)(=O)N1CCCC(c2nc(-c3ccc(S(=O)(=O)NCc4ccccc4)cc3)no2)C1 (stereo not drawn)	–	–	–	66.5	–	72.0	26.0	22.0
COC1=C(N)C(=O)c2nc(-c3nc(C(=O)O)c(C)c(-c4ccc(OC)c(OC)c4O)c3N)ccc2C1=O	·	–	–	105.5	–	103.2	97.4	85.3

From PubChem
